Measurements published in ChEMBL document CHEMBL4007405 (J Med Chem, 2017).
Activity calls are given as the source filed them. The rule behind the calls is not given here. Positions of bridges follow the written chain, without caps; N, C: chain ends. Residues, ends and D or L forms follow the SMILES beside them.

What was measured:
[1] = target: T1, Lethal factor (Bacillus anthracis) (UniProt P15917); test: (§1) Inhibition of Bacillus anthracis lethal factor protease preincubated for 30 mins prior to addition of substrate containing fluorescent proteins CyPet and YPet measured every 2 mins for 3 hrs by FRET assay
T1 sequence (whole entry): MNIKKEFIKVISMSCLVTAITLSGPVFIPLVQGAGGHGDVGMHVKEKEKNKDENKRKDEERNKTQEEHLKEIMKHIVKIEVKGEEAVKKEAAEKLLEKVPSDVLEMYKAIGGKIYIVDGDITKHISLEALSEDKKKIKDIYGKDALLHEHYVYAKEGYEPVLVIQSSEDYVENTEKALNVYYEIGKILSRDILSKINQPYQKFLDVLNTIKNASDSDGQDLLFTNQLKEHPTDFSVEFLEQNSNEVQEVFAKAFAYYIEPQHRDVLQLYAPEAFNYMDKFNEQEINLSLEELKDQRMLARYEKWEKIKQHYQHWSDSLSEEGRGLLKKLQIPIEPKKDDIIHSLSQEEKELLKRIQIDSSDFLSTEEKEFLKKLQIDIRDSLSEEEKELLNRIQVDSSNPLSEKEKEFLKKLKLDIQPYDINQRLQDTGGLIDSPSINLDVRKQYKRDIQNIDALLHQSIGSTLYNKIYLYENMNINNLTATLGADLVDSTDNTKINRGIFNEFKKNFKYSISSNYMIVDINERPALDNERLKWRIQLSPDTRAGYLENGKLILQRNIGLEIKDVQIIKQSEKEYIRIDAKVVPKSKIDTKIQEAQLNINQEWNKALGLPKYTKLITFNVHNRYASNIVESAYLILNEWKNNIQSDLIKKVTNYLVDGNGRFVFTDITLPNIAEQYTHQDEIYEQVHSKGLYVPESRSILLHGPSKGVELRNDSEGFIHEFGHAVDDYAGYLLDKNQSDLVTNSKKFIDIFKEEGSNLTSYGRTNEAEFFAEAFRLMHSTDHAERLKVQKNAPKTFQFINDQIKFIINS
Method in brief: (§2)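 Preincubated with peptide from 1 nM to 10 μM for 30 min at room temperature. CyPet–YPet substrate (LF consensus sequence with (GGS)6 linkers) then added to a final 10 nM. FRET read every 2 min for 3 h with excitation at 405 nm and emission ratio It/I0 at 535 nm. Initial velocities fitted to log(inhibitor)–response with variable Hill slope. Run in triplicate.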

Lethal factor [2] = target: T2, Lethal factor (Bacillus anthracis, UniProt P15917); test: as §1; method in brief: as §2
T2 sequence (P15917 whole entry): T1 sequence (whole entry)

[3] = target: T1, Lethal factor (Bacillus anthracis); test: Inhibition of Bacillus anthracis lethal factor protease up to 10 uM preincubated for 30 mins prior to addition of substrate containing fluorescent proteins CyPet and YPet measured every 2 mins for 3 hrs by FRET assay; method in brief: as §2
Lethal factor [4] = target: T2, Lethal factor
HeLa = test: Cytotoxicity against human HeLa cells up to 100 uM after 48 hrs by MTT assay; type: cell-based
Method in brief: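 HeLa cells grown in DMEM with 10% FBS, penicillin and streptomycin at 37° C, 5% CO2. About 3 × 10^3 cells per well were seeded for 24 h, washed with PBS, then exposed to peptides in DMEM/10% FBS for 48 h at 37° C. MTT was added for 2 h and formazan dissolved in DMSO. Absorbance read at 595 nm with 670 nm background subtracted.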

## CC[C@H](C)[C@@H]1NC(=O)[C@@H]2CSSC[C@H](NC(=O)[C@H](CC(=O)O)NC(=O)[C@@H]3CSSC[C@H](NC1=O)C(=O)N[C@@H]([C@@H](C)O)C(=O)N[C@@H](CCCNC(=N)N)C(=O)NCC(=O)N[C@@H](Cc1ccccc1)C(=O)N3)C(=O)N[C@@H](CC(C)C)C(=O)N[C@H]1CSSC[C@H](NC(=O)[C@H](C(C)C)NC(=O)CNC(=O)[C@H](CCCNC(=N)N)NC(=O)[C@H](CCCNC(=N)N)NC1=O)C(=O)N[C@@H](CCCNC(=N)N)C(=O)N2 (cyclo(CDCLCRRGVCRCICTRGF); disulfide 1-14, 3-12, 5-10)
[1]
  inhibition: Dose-dependent effect

## CC[C@H](C)[C@@H]1NC(=O)[C@@H]2CSSC[C@H](NC(=O)[C@H](CCCNC(=N)N)NC(=O)[C@@H]3CSSC[C@H](NC1=O)C(=O)N[C@@H]([C@@H](C)O)C(=O)N[C@@H](CCC(=O)O)C(=O)NCC(=O)N[C@@H](Cc1ccccc1)C(=O)N3)C(=O)N[C@@H](CC(C)C)C(=O)N[C@H]1CSSC[C@H](NC(=O)[C@H](C(C)C)NC(=O)CNC(=O)[C@H](CCCNC(=N)N)NC(=O)[C@H](CCCNC(=N)N)NC1=O)C(=O)N[C@@H](CCCNC(=N)N)C(=O)N2 (cyclo(CICTEGFCRCLCRRGVCR); disulfide 1-10, 3-8, 12-17)
Lethal factor [2]
  IC50: 3500 nM
[1]
  inhibition: Dose-dependent effect

## CC[C@H](C)[C@@H]1NC(=O)[C@H](CS)NC(=O)[C@H](CCCNC(=N)N)NC(=O)[C@H](CS)NC(=O)[C@H](C(C)C)NC(=O)CNC(=O)[C@H](CCCNC(=N)N)NC(=O)[C@H](CCCNC(=N)N)NC(=O)[C@H](CS)NC(=O)[C@H](CC(C)C)NC(=O)[C@H](CS)NC(=O)[C@H](CCCNC(=N)N)NC(=O)[C@H](CS)NC(=O)[C@H](Cc2ccccc2)NC(=O)CNC(=O)[C@H](CCCNC(=N)N)NC(=O)[C@H]([C@@H](C)O)NC(=O)[C@H](CS)NC1=O (cyclo(CICTRGFCRCLCRRGVCR))
[3]
  inhibition: inactive

## CC[C@H](C)[C@@H]1NC(=O)[C@@H]2CSSC[C@H](NC(=O)[C@H](CCCNC(=N)N)NC(=O)[C@@H]3CSSC[C@H](NC1=O)C(=O)N[C@@H]([C@@H](C)O)C(=O)N[C@@H](CCCNC(=N)N)C(=O)NCC(=O)N[C@@H](Cc1ccccc1)C(=O)N3)C(=O)N[C@@H](CC(C)C)C(=O)N[C@H]1CSSC[C@H](NC(=O)[C@H](Cc3c[nH]c4ccccc34)NC(=O)CNC(=O)[C@H](CCCNC(=N)N)NC(=O)[C@H](CCCNC(=N)N)NC1=O)C(=O)N[C@@H](CCCNC(=N)N)C(=O)N2 (cyclo(CICTRGFCRCLCRRGWCR); disulfide 1-10, 3-8, 12-17)
[1]
  inhibition: Dose-dependent effect

## CC[C@H](C)[C@@H]1NC(=O)[C@@H]2CSSC[C@H](NC(=O)[C@H](CCCNC(=N)N)NC(=O)[C@@H]3CSSC[C@H](NC1=O)C(=O)N[C@@H]([C@@H](C)O)C(=O)N[C@@H](CCCNC(=N)N)C(=O)NCC(=O)N[C@@H](Cc1ccccc1)C(=O)N3)C(=O)N[C@@H](CC(C)C)C(=O)N[C@H]1CSSC[C@H](NC(=O)[C@H](Cc3c[nH]c4ccccc34)NC(=O)[C@H](CCCNC(=N)N)NC(=O)[C@H](CCCNC(=N)N)NC(=O)[C@H](CCCNC(=N)N)NC1=O)C(=O)N[C@@H](CCCNC(=N)N)C(=O)N2 (cyclo(CICTRGFCRCLCRRRWCR); disulfide 1-10, 3-8, 12-17)
[1]
  inhibition: Dose-dependent effect

## CC[C@H](C)[C@@H]1NC(=O)[C@@H]2CSSC[C@H](NC(=O)[C@H](CCCNC(=N)N)NC(=O)[C@@H]3CSSC[C@H](NC1=O)C(=O)N[C@@H]([C@@H](C)O)C(=O)N[C@@H](CCCNC(=N)N)C(=O)NCC(=O)N[C@@H](Cc1ccccc1)C(=O)N3)C(=O)N[C@@H](Cc1c[nH]c3ccccc13)C(=O)N[C@H]1CSSC[C@H](NC(=O)[C@H](Cc3c[nH]c4ccccc34)NC(=O)[C@H](CCCNC(=N)N)NC(=O)[C@H](CCCNC(=N)N)NC(=O)[C@H](CCCNC(=N)N)NC1=O)C(=O)N[C@@H](CCCNC(=N)N)C(=O)N2 (cyclo(CICTRGFCRCWCRRRWCR); disulfide 1-10, 3-8, 12-17)
[1]
  inhibition: Dose-dependent effect

## CC(C)C[C@@H]1NC(=O)[C@@H]2CSSC[C@H](NC(=O)[C@H](CCCNC(=N)N)NC(=O)[C@@H]3CSSC[C@H](NC1=O)C(=O)N[C@@H](CCCNC(=N)N)C(=O)N[C@@H](CCCNC(=N)N)C(=O)NCC(=O)N[C@@H](C(C)C)C(=O)N3)C(=O)N[C@@H](Cc1c[nH]c3ccccc13)C(=O)N[C@H]1CSSC[C@H](NC(=O)[C@H](Cc3ccccc3)NC(=O)CNC(=O)[C@H](CCCNC(=N)N)NC(=O)[C@H]([C@@H](C)O)NC1=O)C(=O)N[C@@H](CCCNC(=N)N)C(=O)N2 (cyclo(CLCRRGVCRCWCTRGFCR); disulfide 1-10, 3-8, 12-17)
Lethal factor [2]
  IC50: 205 nM
[1]
  inhibition: Dose-dependent effect

## N=C(N)NCCC[C@@H]1NC(=O)[C@H](CCCNC(=N)N)NC(=O)[C@@H]2CSSC[C@H](NC(=O)[C@H](Cc3c[nH]c4ccccc34)NC(=O)[C@H](CCCNC(=N)N)NC1=O)C(=O)N[C@@H](CCCNC(=N)N)C(=O)N[C@H]1CSSC[C@H](NC(=O)[C@H](CCCNC(=N)N)NC(=O)[C@@H]3CSSC[C@H](NC(=O)[C@H](Cc4c[nH]c5ccccc45)NC1=O)C(=O)N[C@@H](CCCNC(=N)N)C(=O)N[C@@H](CCCNC(=N)N)C(=O)N[C@@H](CCCNC(=N)N)C(=O)N[C@@H](Cc1c[nH]c4ccccc14)C(=O)N3)C(=O)N[C@@H](Cc1c[nH]c3ccccc13)C(=O)N2 (cyclo(CRCWCRRRWCRCWCRRRW); disulfide 1-14, 3-12, 5-10)
Lethal factor [4]
  IC50: 250 nM
HeLa
  Activity: Non-Toxic
[1]
  inhibition: Dose-dependent effect

## C[C@@H](O)[C@@H]1NC(=O)[C@@H]2CSSC[C@H](NC(=O)[C@H](Cc3ccccc3)NC(=O)CNC(=O)[C@H](CCCNC(=N)N)NC1=O)C(=O)N[C@@H](CCCNC(=N)N)C(=O)N[C@H]1CSSC[C@H](NC(=O)[C@H](CCCNC(=N)N)NC(=O)[C@@H]3CSSC[C@H](NC(=O)[C@H](Cc4c[nH]c5ccccc45)NC1=O)C(=O)N[C@@H](CCCNC(=N)N)C(=O)N[C@@H](CCCNC(=N)N)C(=O)N[C@@H](CCCNC(=N)N)C(=O)N[C@@H](Cc1c[nH]c4ccccc14)C(=O)N3)C(=O)N[C@@H](Cc1c[nH]c3ccccc13)C(=O)N2 (cyclo(CRCWCRRRWCRCWCTRGF); disulfide 1-14, 3-12, 5-10)
[1]
  inhibition: Dose-dependent effect

## C[C@@H](O)[C@@H]1NC(=O)[C@@H]2CSSC[C@H](NC(=O)[C@H](Cc3c[nH]c4ccccc34)NC(=O)CNC(=O)[C@H](CCCNC(=N)N)NC1=O)C(=O)N[C@@H](CCCNC(=N)N)C(=O)N[C@H]1CSSC[C@H](NC(=O)[C@H](CCCNC(=N)N)NC(=O)[C@@H]3CSSC[C@H](NC(=O)[C@H](Cc4c[nH]c5ccccc45)NC1=O)C(=O)N[C@@H](CCCNC(=N)N)C(=O)N[C@@H](CCCNC(=N)N)C(=O)N[C@@H](CCCNC(=N)N)C(=O)N[C@@H](Cc1c[nH]c4ccccc14)C(=O)N3)C(=O)N[C@@H](Cc1c[nH]c3ccccc13)C(=O)N2 (cyclo(CRCWCRRRWCRCWCTRGW); disulfide 1-14, 3-12, 5-10)
[1]
  inhibition: Dose-dependent effect

## C[C@@H](O)[C@@H]1NC(=O)[C@@H]2CSSC[C@H](NC(=O)[C@H](Cc3c[nH]c4ccccc34)NC(=O)[C@H](CCCNC(=N)N)NC(=O)[C@H](CCCNC(=N)N)NC1=O)C(=O)N[C@@H](CCCNC(=N)N)C(=O)N[C@H]1CSSC[C@H](NC(=O)[C@H](CCCNC(=N)N)NC(=O)[C@@H]3CSSC[C@H](NC(=O)[C@H](Cc4c[nH]c5ccccc45)NC1=O)C(=O)N[C@@H](CCCNC(=N)N)C(=O)N[C@@H](CCCNC(=N)N)C(=O)N[C@@H](CCCNC(=N)N)C(=O)N[C@@H](Cc1c[nH]c4ccccc14)C(=O)N3)C(=O)N[C@@H](Cc1c[nH]c3ccccc13)C(=O)N2 (cyclo(CRCWCRRRWCRCWCTRRW); disulfide 1-14, 3-12, 5-10)
[1]
  inhibition: Dose-dependent effect
